How the values were obtained:
[1] = biological target: Somatostatin receptor type 2 (Rattus norvegicus, UniProt P30680); assay: Displacement of [111In]DOTA0,Tyr3]octreotide from SSTR2 receptor in rat AR42J cells; assay type: cell-based, AR-42J
Method in brief: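 AR42J cells (DMEM, 10% FCS, 37 °C, 5% CO₂) seeded 8 × 10⁵/well and grown to confluence, washed with DMEM + 0.1% BSA. Incubated 3 h at 37 °C with [¹¹¹In-DOTA⁰,Tyr³]octreotide tracer (40 000 dpm) and unlabeled peptide at 0.1-300 nM. Washed twice; cell-bound activity γ-counted. IC₅₀ from fitted sigmoidal displacement curves with 95% CI.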

[2] = Octanol-water partition coefficient, log D at pH 7.4; assay type: physicochemical
Method in brief: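 ¹¹¹In-labeled conjugate (~148 kBq) in PBS pH 7.4 mixed 1:1 with n-octanol and shaken 2 min. Phases separated by centrifugation (5 min, 250g); triplicate aliquots of each layer γ-counted. log D = log₁₀(octanol counts/aqueous counts), from at least two independent experiments.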

Blood [3] = assay: Biodistribution in blood of BALB/c mouse bearing rat AR42J cells at 0.37 MBq, iv after 2 hrs; assay type: ADME, organism-based, AR-42J; details: in vivo
Method in brief: (§1)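 AR42J tumor grown in right flank of male BALB/c nude mice (20-25 g, 6-8 weeks) by sc injection of 5 × 10⁶ cells; used after ~2 weeks at 4-6 mm diameter. Groups of five received 0.37 MBq (0.1 μg) ¹¹¹In-DOTA conjugate iv via tail vein (labeled in 0.25 M NH₄OAc pH 5.5, 95 °C, 15 min). Tissues dissected at 2, 6 or 24 h, weighed, γ-counted against 1% injected-activity standards; %ID/g, mean ± SD.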

[4] = Biodistribution in tumor of BALB/c mouse bearing rat AR42J cells at 0.37 MBq, iv after 2 hrs; assay type: ADME, organism-based, Neoplasm, AR-42J; details: in vivo; method in brief: as §1
Pancreas [5] = assay: Biodistribution in pancreas of BALB/c mouse bearing rat AR42J cells at 0.37 MBq, iv after 2 hrs; assay type: ADME, organism-based, AR-42J; details: in vivo; method in brief: as §1
[6] = Biodistribution in adrenal gland of BALB/c mouse bearing rat AR42J cells at 0.37 MBq, iv after 2 hrs; assay type: ADME, organism-based, AR-42J; details: in vivo; method in brief: as §1
Kidney [7] = assay: Biodistribution in kidney of BALB/c mouse bearing rat AR42J cells at 0.37 MBq, iv after 2 hrs; assay type: ADME, organism-based, AR-42J; details: in vivo; method in brief: as §1
Liver [8] = assay: Biodistribution in liver of BALB/c mouse bearing rat AR42J cells at 0.37 MBq, iv after 2 hrs; assay type: ADME, organism-based, AR-42J; details: in vivo; method in brief: as §1
Stomach [9] = assay: Biodistribution in stomach of BALB/c mouse bearing rat AR42J cells at 0.37 MBq, iv after 2 hrs; assay type: ADME, organism-based, AR-42J; details: in vivo; method in brief: as §1
Blood [10] = assay: Biodistribution in blood of BALB/c mouse bearing rat AR42J cells at 0.37 MBq, iv after 6 hrs; assay type: ADME, organism-based, AR-42J; details: in vivo; method in brief: as §1
[11] = Biodistribution in tumor of BALB/c mouse bearing rat AR42J cells at 0.37 MBq, iv after 6 hrs; assay type: ADME, organism-based, Neoplasm, AR-42J; details: in vivo; method in brief: as §1
Pancreas [12] = assay: Biodistribution in pancreas of BALB/c mouse bearing rat AR42J cells at 0.37 MBq, iv after 6 hrs; assay type: ADME, organism-based, AR-42J; details: in vivo; method in brief: as §1
[13] = Biodistribution in adrenal gland of BALB/c mouse bearing rat AR42J cells at 0.37 MBq, iv after 6 hrs; assay type: ADME, organism-based, AR-42J; details: in vivo; method in brief: as §1
Kidney [14] = assay: Biodistribution in kidney of BALB/c mouse bearing rat AR42J cells at 0.37 MBq, iv after 6 hrs; assay type: ADME, organism-based, AR-42J; details: in vivo; method in brief: as §1
Liver [15] = assay: Biodistribution in liver of BALB/c mouse bearing rat AR42J cells at 0.37 MBq, iv after 6 hrs; assay type: ADME, organism-based, AR-42J; details: in vivo; method in brief: as §1
Stomach [16] = assay: Biodistribution in stomach of BALB/c mouse bearing rat AR42J cells at 0.37 MBq, iv after 6 hrs; assay type: ADME, organism-based, AR-42J; details: in vivo; method in brief: as §1
Blood [17] = assay: Biodistribution in blood of BALB/c mouse bearing rat AR42J cells at 0.37 MBq, iv after 24 hrs; assay type: ADME, organism-based, AR-42J; details: in vivo; method in brief: as §1
[18] = Biodistribution in tumor of BALB/c mouse bearing rat AR42J cells at 0.37 MBq, iv after 24 hrs; assay type: ADME, organism-based, Neoplasm, AR-42J; details: in vivo; method in brief: as §1
Pancreas [19] = assay: Biodistribution in pancreas of BALB/c mouse bearing rat AR42J cells at 0.37 MBq, iv after 24 hrs; assay type: ADME, organism-based, AR-42J; details: in vivo; method in brief: as §1
[20] = Biodistribution in adrenal gland of BALB/c mouse bearing rat AR42J cells at 0.37 MBq, iv after 24 hrs; assay type: ADME, organism-based, AR-42J; details: in vivo; method in brief: as §1
Kidney [21] = assay: Biodistribution in kidney of BALB/c mouse bearing rat AR42J cells at 0.37 MBq, iv after 24 hrs; assay type: ADME, organism-based, AR-42J; details: in vivo; method in brief: as §1
Liver [22] = assay: Biodistribution in liver of BALB/c mouse bearing rat AR42J cells at 0.37 MBq, iv after 24 hrs; assay type: ADME, organism-based, AR-42J; details: in vivo; method in brief: as §1
Stomach [23] = assay: Biodistribution in stomach of BALB/c mouse bearing rat AR42J cells at 0.37 MBq, iv after 24 hrs; assay type: ADME, organism-based, AR-42J; details: in vivo; method in brief: as §1
Blood [24] = assay: Biodistribution in blood of BALB/c mouse bearing rat AR42J cells at 0.37 MBq, iv after 2 hrs under cold condition; assay type: ADME, organism-based, AR-42J; details: in vivo
Method in brief: (§2)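 Receptor block: groups of three AR42J tumor-bearing male BALB/c nude mice co-injected iv via tail vein with 0.37 MBq (0.1 μg) ¹¹¹In-DOTA conjugate plus 50 μg octreotide. Killed by CO₂/O₂ at 2 h; blood, tumor and tissues dissected, weighed and γ-counted against 1% injected-activity standards; %ID/g reported as mean ± SD.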

[25] = Biodistribution in tumor of BALB/c mouse bearing rat AR42J cells at 0.37 MBq, iv after 2 hrs under cold condition; assay type: ADME, organism-based, Neoplasm, AR-42J; details: in vivo; method in brief: as §2
Pancreas [26] = assay: Biodistribution in pancreas of BALB/c mouse bearing rat AR42J cells at 0.37 MBq, iv after 2 hrs under cold condition; assay type: ADME, organism-based, AR-42J; details: in vivo; method in brief: as §2
[27] = Biodistribution in adrenal gland of BALB/c mouse bearing rat AR42J cells at 0.37 MBq, iv after 2 hrs under cold condition; assay type: ADME, organism-based, AR-42J; details: in vivo; method in brief: as §2
Kidney [28] = assay: Biodistribution in kidney of BALB/c mouse bearing rat AR42J cells at 0.37 MBq, iv after 2 hrs under cold condition; assay type: ADME, organism-based, AR-42J; details: in vivo; method in brief: as §2
Liver [29] = assay: Biodistribution in liver of BALB/c mouse bearing rat AR42J cells at 0.37 MBq, iv after 2 hrs under cold condition; assay type: ADME, organism-based, AR-42J; details: in vivo; method in brief: as §2
Stomach [30] = assay: Biodistribution in stomach of BALB/c mouse bearing rat AR42J cells at 0.37 MBq, iv after 2 hrs under cold condition; assay type: ADME, organism-based, AR-42J; details: in vivo; method in brief: as §2

Sequence of Somatostatin receptor type 2 (P30680 whole entry): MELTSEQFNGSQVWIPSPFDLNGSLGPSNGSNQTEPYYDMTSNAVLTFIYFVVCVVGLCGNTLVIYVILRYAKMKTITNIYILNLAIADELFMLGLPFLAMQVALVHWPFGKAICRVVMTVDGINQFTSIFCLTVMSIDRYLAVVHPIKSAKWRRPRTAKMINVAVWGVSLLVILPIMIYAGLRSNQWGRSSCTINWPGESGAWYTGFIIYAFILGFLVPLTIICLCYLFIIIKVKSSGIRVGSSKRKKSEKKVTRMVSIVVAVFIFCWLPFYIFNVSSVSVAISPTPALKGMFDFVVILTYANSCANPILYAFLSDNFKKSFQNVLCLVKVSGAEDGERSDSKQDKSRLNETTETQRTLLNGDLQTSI

IC50 [1]	logD [2]	Drug uptake (Blood [3])	Drug uptake [4]	Drug uptake (Pancreas [5])	Drug uptake [6]	Drug uptake (Kidney [7])	Drug uptake (Liver [8])	Drug uptake (Stomach [9])	Drug uptake (Blood [10])	Drug uptake [11]	Drug uptake (Pancreas [12])	Drug uptake [13]	Drug uptake (Kidney [14])	Drug uptake (Liver [15])	Drug uptake (Stomach [16])	Drug uptake (Blood [17])	Drug uptake [18]	Drug uptake (Pancreas [19])	Drug uptake [20]	SMILES	further results
2.45 nM	-1.79	1.52 % ID/g	25.31 % ID/g	2.96 % ID/g	2.69 % ID/g	92.2 % ID/g	18.67 % ID/g	10.21 % ID/g	0.86 % ID/g	30.91 % ID/g	1.69 % ID/g	2.49 % ID/g	65.61 % ID/g	14.92 % ID/g	7.78 % ID/g	0.17 % ID/g	12.14 % ID/g	0.36 % ID/g	1.27 % ID/g	C[C@@H](O)[C@@H]1NC(=O)[C@H](CCCCN)NC(=O)[C@@H](Cc2c[nH]c3ccccc23)NC(=O)[C@H](Cc2ccc(O)cc2)NC(=O)[C@@H](NC(=O)[C@@H](Cc2ccccc2)NC(=O)CCCCCn2cc(COc3cc(OCc4cn(CCCCCC(=O)N[C@H](Cc5ccccc5)C(=O)N[C@H]5CSSC[C@@H](C(=O)N[C@H](CO)[C@@H](C)O)NC(=O)[C@H]([C@@H](C)O)NC(=O)[C@H](CCCCN)NC(=O)[C@@H](Cc6c[nH]c7ccccc67)NC(=O)[C@H](Cc6ccc(O)cc6)NC5=O)nn4)cc(C(=O)NS(=O)(=O)CCNC(=O)CN4CCN(CC(=O)O)CCN(CC(=O)O)CCN(CC(=O)O)CC4)c3)nn2)CSSC[C@@H](C(=O)N[C@H](CO)[C@@H](C)O)NC1=O	Drug uptake (Kidney [21]): 11.74 % ID/g; Drug uptake (Liver [22]): 5.54 % ID/g; Drug uptake (Stomach [23]): 2.97 % ID/g; Drug uptake (Blood [24]): 2.31 % ID/g; Drug uptake [25]: 5.55 % ID/g; Drug uptake (Pancreas [26]): 1.18 % ID/g; Drug uptake [27]: 1.56 % ID/g; Drug uptake (Kidney [28]): 57.78 % ID/g; Drug uptake (Liver [29]): 22.67 % ID/g; Drug uptake (Stomach [30]): 3.46 % ID/g
1.32 nM	-2.2	0.27 % ID/g	42.33 % ID/g	2.92 % ID/g	1.86 % ID/g	54.19 % ID/g	0.52 % ID/g	7.54 % ID/g	0.13 % ID/g	21.32 % ID/g	0.63 % ID/g	0.78 % ID/g	10.96 % ID/g	0.22 % ID/g	6.11 % ID/g	0.04 % ID/g	10.75 % ID/g	0.17 % ID/g	0.63 % ID/g	C[C@@H](O)[C@@H]1NC(=O)[C@H](CCCCN)NC(=O)[C@@H](Cc2c[nH]c3ccccc23)NC(=O)[C@H](Cc2ccc(O)cc2)NC(=O)[C@@H](NC(=O)[C@@H](Cc2ccccc2)NC(=O)CCCCCn2cc(COc3cccc(C(=O)NS(=O)(=O)CCNC(=O)CN4CCN(CC(=O)O)CCN(CC(=O)O)CCN(CC(=O)O)CC4)c3)nn2)CSSC[C@@H](C(=O)N[C@H](CO)[C@@H](C)O)NC1=O	Drug uptake (Kidney [21]): 2.53 % ID/g; Drug uptake (Liver [22]): 0.09 % ID/g; Drug uptake (Stomach [23]): 2.83 % ID/g; Drug uptake (Blood [24]): 3.46 % ID/g; Drug uptake [25]: 4.82 % ID/g; Drug uptake (Pancreas [26]): 1.07 % ID/g; Drug uptake [27]: 2.38 % ID/g; Drug uptake (Kidney [28]): 62.74 % ID/g; Drug uptake (Liver [29]): 3.61 % ID/g; Drug uptake (Stomach [30]): 2.16 % ID/g
